PubChem BioAssay
Activity calls are given as the source filed them.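 How the source made its calls, unless noted: active means fluorescence slope after compound addition differing from the mean of all tested samples at 99.7% confidence, mostly higher but some lower; inactive means the rest.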

How the values were obtained:
[1] = inhibitors of TNFa-induced NFkB p65 translocation, primary screen, imaging, HUVEC, MLSMR starter and 10KST1 sets (AID 438;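 active means inhibition above 20% together with a positive visual image hit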;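 further: compound added about 3h40 before a 20 min TNFalpha stimulation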;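 on inhibition: signal is the nuclear over cytoplasmic p65 intensity ratio per well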); conditions: HUVEC TNFa-induced p65 nuclear translocation; cell count: measured here: nuclei count (cytotoxicity indicator), at 2.08 µM; inhibition: at 2 µM, stronger effect = higher value, 0% TNFa-plus-vehicle, 100% no-TNFa wells
[2] = inhibitors of mutant huntingtin aggregation, primary screen, imaging, exon1htt(103Q)mCFP cells, high-content imaging (AID 483;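 active means visual image review flags a hit and inhibition of aggregation exceeds 20%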;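 further: compound exposure lasted 3 days before fixation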;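 on nuclei count: percent of the per-plate median nuclei count of sample wells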); conditions: exon1htt(103Q)mCFP cell line, aggregate imaging, at 2 µM; inhibition of aggregation: stronger effect = higher value; nuclei count: measured here: cell count, toxicity
[3] = inhibitors of E-selectin induction by TNFa, primary screen, imaging, HUVEC, immunofluorescence, MLSMR starter and 10KST1 sets (AID 487;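 active means visually confirmed hit in the image check and inhibition above 20%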;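 on inhibition: signal is fraction of cell area covered by stained E-selectin grains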;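 on nuclei count: 100% = median nuclei count of all wells on the same plate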); conditions: HUVEC TNFalpha-induced E-selectin immunofluorescence imaging, at 2 µM; inhibition: stronger effect = higher value; nuclei count: measured here: cell number, toxicity
[4] = biological target: Voltage-gated potassium channel subunit beta-2 (Rattus norvegicus) (UniProt P62483); experiment: KvBeta enzyme negative modulators, primary screen, biochemical, NADPH fluorescence (AID 622;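 active means fluorescence slope higher than the sample average by over 3 SD, cut at about -0.22 in these data, passing the limit was not always enough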;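 further: slope of raw intensity against log time taken from 70 to 1610 s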); conditions: recombinant KvBeta, 4-cyanobenzaldehyde reduction, at 10 µM, stronger effect = higher value
Voltage-gated potassium channel subunit beta-2 (Rattus norvegicus), sequence (P62483 whole entry, looked up): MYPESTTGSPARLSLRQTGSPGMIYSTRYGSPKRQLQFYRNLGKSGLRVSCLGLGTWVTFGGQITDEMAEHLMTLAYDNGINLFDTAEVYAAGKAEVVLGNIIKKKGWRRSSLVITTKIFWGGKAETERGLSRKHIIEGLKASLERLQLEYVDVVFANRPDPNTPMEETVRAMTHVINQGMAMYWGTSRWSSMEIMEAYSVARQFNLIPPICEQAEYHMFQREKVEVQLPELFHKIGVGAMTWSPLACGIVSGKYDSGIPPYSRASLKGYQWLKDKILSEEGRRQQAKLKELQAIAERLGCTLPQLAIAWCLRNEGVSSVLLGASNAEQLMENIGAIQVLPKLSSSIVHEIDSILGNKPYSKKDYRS

[5] = biological target: Voltage-gated potassium channel subunit beta-2 (Rattus norvegicus) (UniProt P62483); experiment: KvBeta positive modulators, primary screen, biochemical, NADPH fluorescence (AID 623;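 active means NADPH fluorescence slope more negative than the mean of all samples by about 3 SD, 99.7% confidence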;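 further: fluorescence intensity change per second fitted from 20 to 320 s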); conditions: Recombinant KvBeta, NADPH fluorescence decrease slope, 10 min; at 10 µM; stronger effect = lower value
[6] = biological target: Muscarinic acetylcholine receptor M4 (Homo sapiens) (UniProt P08173); experiment: compounds altering M4/GIRK thallium flux, either direction, primary screen, M4 allosteric agonist project, cell-based, HEK293 M4/GIRK, BTC-AM (AID 625); conditions: at 10 µM, actives lie on both sides;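 further: thallium influx through GIRK channels coupled to M4 in HEK293 cells with BTC-AM dye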
Muscarinic acetylcholine receptor M4 (Homo sapiens), sequence (P08173 whole entry, looked up): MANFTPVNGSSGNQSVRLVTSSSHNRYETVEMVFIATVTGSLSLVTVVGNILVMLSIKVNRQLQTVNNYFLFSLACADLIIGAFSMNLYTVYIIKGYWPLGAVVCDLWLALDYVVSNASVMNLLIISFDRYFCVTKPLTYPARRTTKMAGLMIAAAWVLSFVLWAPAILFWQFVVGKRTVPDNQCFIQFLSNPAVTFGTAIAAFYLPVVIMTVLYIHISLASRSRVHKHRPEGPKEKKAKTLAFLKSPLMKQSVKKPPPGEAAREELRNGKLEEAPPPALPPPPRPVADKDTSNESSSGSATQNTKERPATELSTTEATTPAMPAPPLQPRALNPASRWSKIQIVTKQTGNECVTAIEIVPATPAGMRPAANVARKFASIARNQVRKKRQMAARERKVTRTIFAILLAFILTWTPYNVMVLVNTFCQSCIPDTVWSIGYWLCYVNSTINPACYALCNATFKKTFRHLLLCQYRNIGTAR
Procedure, shortened: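 Material – HEK293 cells with M4 receptor and GIRK channels · Buffer or medium – pH 7.3 thallium assay buffer · Doses – one dose, 10 µM final · Timing – cells overnight at 37 °C, BTC-AM loading 1 h, reads 2 min total · Measured by – kinetic fluorescence with BTC-AM dye · Controls – carbachol and DMSO controls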

[7] = inhibitors of Sendai virus-induced IRF3 signaling, primary screen, TLR/RLR signaling modifier project, cell-based, Sendai virus stimulus, luciferase, 10K MLSCN set (AID 602276;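 active means inhibition at or above 50% at 10 µM; inactive means inhibition below 50%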;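 further: firefly luciferase from ISG56 promoter only with Renilla not read in this screen; 0% = Sendai virus plus DMSO and 100% = medium plus DMSO without virus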); conditions: HEK293 RL24 IRF3 luciferase reporter, at 10 µM, stronger effect = higher value
[8] = inhibitors of poly I:C-induced TLR3 signaling, primary screen, cell-based, poly I:C stimulus, luciferase, 10K MLSCN set (AID 602277;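 active means inhibition of the reporter signal at or above 50%; inactive means inhibition below 50%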); conditions: HEK293-TLR3 RL24 IRF3 luciferase reporter, at 10 µM, stronger effect = higher value

Structure (SMILES)	cell count [1]	inhibition [1]	inhibition of aggregation [2]	nuclei count [2] [%]	inhibition [3]	nuclei count [3] [%]	fluorescence slope [4]	NADPH fluorescence slope [5]	fluorescence slope [6]	inhibition [7]	inhibition [8]
O=C(CSc1ncnc2ccccc12)N1CCN(c2ccccc2)CC1	567	-10.9% (inactive)	10.5% (inactive)	99.4	9.1% (inactive)	108	-0.47 (inactive)	3.6e-05 (inactive)	0.00572 (inactive)	1.94% (inactive)	15.7% (inactive)
COc1ccccc1NC(=O)CC(NCc1ccccc1)C(=O)O (stereo not drawn)	405	-8.3% (inactive)	-9.7% (inactive)	63.1	14.4% (inactive)	100	-0.223 (inactive)	-1.3e-05 (inactive)	0.00589 (inactive)	8.88% (inactive)	5.77% (inactive)
Cc1ccc(C)c(NC(=O)C2CCC(C)(C(=O)O)C2(C)C)c1 (stereo not drawn)	352	-2.5% (inactive)	6% (inactive)	98	-105% (inactive)	124	-0.603 (inactive)	2.7e-06 (inactive)	0.00734 (inactive)	15.8% (inactive)	30.8% (inactive)
CC1(c2ccc(OC(F)F)cc2)NC(=O)N(CC(=O)Nc2ccc3c(c2)OCO3)C1=O (stereo not drawn)	404	-6.6% (inactive)	-11.2% (inactive)	109	-7.1% (inactive)	107	-0.576 (inactive)	-6.3e-05 (inactive)	0.00647 (inactive)	-3.26% (inactive)	2.25% (inactive)
Cc1ccccc1CS(=O)(=O)CCC(=O)N1CCN(c2ccc(N3CCOCC3)nn2)CC1	318	-0.9% (inactive)	-19.9% (inactive)	81	-146% (inactive)	87.2	-0.424 (inactive)	-8.7e-08 (inactive)	0.00541 (inactive)	3.04% (inactive)	12.2% (inactive)
COc1cc(NC(=O)c2cc(OC)c(OC)c(OC)c2)c(OC)cc1NC(=O)CN1CCCCC1	700	-11.1% (inactive)	12.2% (inactive)	115	-14.6% (inactive)	115	-0.309 (inactive)	-3.3e-05 (inactive)	0.00436 (inactive)	3.03% (inactive)	-8.31% (inactive)
CCOCCCNC(=O)c1ccc2c(c1)ncn2C1CCCC1	573	-4.8% (inactive)	-5.5% (inactive)	100	-12% (inactive)	94.4	-0.495 (inactive)	4.4e-05 (inactive)	0.00159 (inactive)	-12.4% (inactive)	-122% (inactive)
Cc1onc(-c2ccccc2)c1C(=O)Nc1ccnn1C1CCCCC1	387	1.4% (inactive)	0.6% (inactive)	94.4	8.4% (inactive)	81.7	-0.367 (inactive)	-8.4e-05 (inactive)	0.00689 (inactive)	9.16% (inactive)	18.3% (inactive)
Cc1ccc(CSc2nc3c(c(=O)[nH]2)C(c2ccncc2)C2=C(CCCC2=O)N3)cc1 (stereo not drawn)	518	-16.7% (inactive)	3.6% (inactive)	79.3	-14.5% (inactive)	87.2	-0.457 (inactive)	-3.5e-05 (inactive)	0.00543 (inactive)	21.7% (inactive)	15.5% (inactive)
CCOC(=O)CC1(CC(=O)OCC)NC(=O)c2c(C)sc(C(=O)OCC)c2N1	704	-3.5% (inactive)	16% (inactive)	94.4	3.1% (inactive)	112	-0.402 (inactive)	-3.3e-06 (inactive)	0.00375 (inactive)	10.5% (inactive)	17% (inactive)
COC(=O)c1[nH]c2cccc(C)c2c1NC(=O)CN1CCCc2ccccc21	279	6.2% (inactive)	22.8% (inactive)	94	-47.3% (inactive)	100	-0.45 (inactive)	6.4e-05 (inactive)	0.00793 (inactive)	2.04% (inactive)	20% (inactive)
Cc1ccccc1NC(=O)c1c(F)c(F)c(F)c(F)c1F	490	-6% (inactive)	-11.8% (inactive)	98.6	-102% (inactive)	135	-0.565 (inactive)	-8.2e-05 (inactive)	0.00407 (inactive)	12.8% (inactive)	11.6% (inactive)
COc1ccc(-c2nn(-c3ccccc3)cc2/C=N/n2cnnc2)cc1OC	737	0.7% (inactive)	-17.1% (inactive)	100	-74.5% (inactive)	108	-0.464 (inactive)	-6.1e-05 (inactive)	0.00596 (inactive)	1.15% (inactive)	1.32% (inactive)
CCN(CC(=O)NC(=O)NCc1ccco1)Cc1nc2ccccc2c(=O)[nH]1	407	-20.9% (inactive)	-36.6% (inactive)	97.9	63.7% (active)	68.4	-0.561 (inactive)	-5.5e-05 (inactive)	0.0066 (inactive)	15.7% (inactive)	15% (inactive)
CC(C)(C)n1ncc2c(=O)n(CC(=O)NCCc3ccccc3)cnc21	457	3.9% (inactive)	7.3% (inactive)	95.2	27.5% (inactive)	92.8	-0.595 (inactive)	1.3e-05 (inactive)	0.0063 (inactive)	-40.8% (inactive)	-58.1% (inactive)
Cc1ccc(S(=O)(=O)N(C)CC(=O)NC2CCCC2)cc1	226	10.1% (inactive)	1.1% (inactive)	90.7	-98.8% (inactive)	148	-0.453 (inactive)	-2.6e-05 (inactive)	0.00453 (inactive)	10.5% (inactive)	29.4% (inactive)
CCN1CCN(Cc2ccccc2NC(=O)Nc2ccc(C)cc2)CC1	258	-3.1% (inactive)	21.9% (inactive)	41.1	-23.4% (inactive)	94	-0.487 (inactive)	-6.3e-07 (inactive)	0.00496 (inactive)	-27.3% (inactive)	-69.1% (inactive)
CCOC(=O)C1CCN(C(=O)Nc2ccc3snnc3c2)CC1	408	5.7% (inactive)	5% (inactive)	89.8	-38.5% (inactive)	107	-0.206 (inactive)	-2.9e-05 (inactive)	0.00565 (inactive)	13.9% (inactive)	10.8% (inactive)
O=C(CNC(=O)c1cccs1)NCCN1CCN(c2ccccc2F)CC1	585	-8.2% (inactive)	-28.3% (inactive)	99.6	-19.1% (inactive)	106	-0.451 (inactive)	-3.9e-05 (inactive)	0.00484 (inactive)	19.5% (inactive)	17.5% (inactive)
O=C(Nc1ncnc2sc3c(c12)CCCCC3)c1ccco1	260	-7% (inactive)	32.4% (active)	85.3	62.2% (inactive)	65.2	-0.542 (inactive)	-1.4e-05 (inactive)	0.0064 (inactive)	21.8% (inactive)	22.6% (inactive)
O=C(CCSc1ccccc1)N1CCN(C(=O)c2ccco2)CC1	462	-11.1% (inactive)	2% (inactive)	102	-29.7% (inactive)	97.1	-0.603 (inactive)	-3.1e-05 (inactive)	0.0052 (inactive)	-23.3% (inactive)	-56% (inactive)
Nc1cc(C(=O)O)ccc1Nc1ccccc1	423	-9.8% (inactive)	20.7% (inactive)	86.5	15.1% (inactive)	101	-0.557 (inactive)	-4.4e-06 (inactive)	0.0056 (inactive)	-4.17% (inactive)	-19% (inactive)
O=C(NCc1ccccn1)c1ccc2nc(-c3ccco3)c(-c3ccco3)nc2c1	626	-27.2% (inactive)	-52.7% (inactive)	82.3	-147% (inactive)	103	-0.504 (inactive)	-2.5e-05 (inactive)	0.00242 (inactive)	10.9% (inactive)	3.28% (inactive)
CCN1C(=O)OC2(CCCCC2)C1(C)O (stereo not drawn)	429	0% (inactive)	-3.6% (inactive)	114	9.3% (inactive)	106	-0.566 (inactive)	2.7e-05 (inactive)	0.00575 (inactive)	4.15% (inactive)	8.64% (inactive)
CCc1nc(SCC(=O)Nc2nccs2)c2oc3ccccc3c2n1	347	4% (inactive)	12.5% (inactive)	104	-14.6% (inactive)	116	-0.283 (inactive)	-2.5e-06 (inactive)	0.00667 (inactive)	1.9% (inactive)	-8.08% (inactive)
COc1ccc(NC(=O)CCCN2C(=O)C3C4C=CC(C4)C3C2=O)c(OC)c1 (stereo not drawn)	554	-1.8% (inactive)	5.1% (inactive)	94.8	49.6% (inactive)	62.2	-0.554 (inactive)	-2.9e-05 (inactive)	0.00549 (inactive)	9.13% (inactive)	20.8% (inactive)
COc1ccccc1OC(=O)c1ccc(SC)cc1OC	384	-15.2% (inactive)	6.6% (inactive)	99.3	7.8% (inactive)	116	-0.57 (inactive)	-2.8e-05 (inactive)	0.00466 (inactive)	-1.26% (inactive)	2.42% (inactive)
N#CC1=C(N)N(c2ccccc2)C2=C(C(=O)CCC2)C1c1cccs1 (stereo not drawn)	610	0% (inactive)	3.8% (inactive)	108	-53.5% (inactive)	98.1	-0.362 (inactive)	-4.2e-05 (inactive)	0.00595 (inactive)	-12.6% (inactive)	-9.24% (inactive)
